Screening results from PubChem BioAssay.
Hits are enriched below; roughly 7.1% of the tested compounds scored in any of these assays.
Cav3 T inh: Cav3.2 calcium influx blockers – cell-based, Fluo-4 calcium fluorescence, FDSS, MLSMR library, primary screen; Voltage-dependent T-type calcium channel subunit alpha-1H (Homo sapiens), O95180; Cav3.2-expressing cells; stronger effect = lower value; B-score at 10 µM; hit rate 4% among 100,000; AID 449739, 2010;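 active means single-dose well whose peak fluorescence ratio is a statistical outlier from its plate by either plate-standardised score or position-corrected B-score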
Lung fibro prol: antiproliferative effect on LL 47 fibroblasts – human, LL 47 cells, CellTiter-Glo luminescence, primary screen. hit rate 1.1% among 85,000. LL 47 human lung fibroblast viability, ATP luminescence; stronger effect = lower value. viability, % at 10 µM;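 active means viability at or below 50% in the single dose screen; inactive means viability above 50%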;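 further: compound exposure lasted 72 h before the ATP readout; 100% = median luminescence of untreated cell-only wells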
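Material: human LL 47 lung fibroblast cells; quantity: 1,150 cells/well; medium: IMEM plus 15% FBS; doses: 0.1% DMSO in all compound wells; timing: overnight attachment after seeding, then 72 h compound exposure at 37 °C; detection: CellTiter-Glo luminescence; measure: % viability of median cell-only signal; controls: cell-only wells, no compound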
H69AR inhibit: proliferation blockers of H69AR lung cancer cells, primary screen, cell-based, human, 86K library | H69AR lung tumor viability, ATP luminescence, 72 h; stronger effect = lower value | viability, % at 10 µM | hit rate 6% among 85,000;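 active means viability at or below 40%; inactive means viability above 40%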;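 further: multidrug resistant small cell line overexpressing MRP-1 efflux transporter; 100% = mean luminescence of untreated control wells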
HUVEC prolif 384: inhibitors of HUVEC proliferation, primary screen, cell-based, 384-well; CellTiter-Glo luminescence, 72 h; stronger effect = lower value; viability, % at 10 µM (by protocol); hit rate 1.1% among 86,000;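 active means viability at or below 30%; inactive means viability above 30%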;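 further: 100% = median luminescence of DMSO-only cell control wells on each plate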
bCat KO growth: primary screen for growth suppressors in beta-catenin knockout HCT116 cells (colon tumor, human) | HCT116 beta-catenin knockout viability, CellTiter-Glo, 60 h; stronger effect = lower value | viability, % at 10 µM | hit rate 1.5% among 140,000;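 active means viability at or under a set limit, the compound median less 4 SD, cut at about 6% in these data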;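 further: 0% = Hyamine 1622 control at 20 µM and 100% = untreated cell control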
HCT116 PTEN-null: growth suppression of PTEN-null HCT116, primary screen, cell-based, CellTiter-Glo; AID 827, 2007; hit rate 1.2% among 140,000; HCT116 PTEN-null viability, 60 h; stronger effect = lower value; viability, % at 10 µM;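 active means viability at or below a set limit, 4 SD under the median of all tested compounds, cut at about 3.7% in these data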;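 further: PTEN knockout HCT116 line with beta catenin targeted HCT116 as companion control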
The depositor's hits bear a star; / = no result given.

SMILES	Cav3 T inh	Lung fibro prol	H69AR inhibit	HUVEC prolif 384	bCat KO growth	HCT116 PTEN-null
COc1ccc(CNc2oc(COc3ccc(Cl)cc3)nc2C#N)cc1	-4.4*	92	87	79	46	48
Cc1ccc(S(=O)(=O)C2C(=O)N(C)C3(C)CC2c2ccccc2O3)cc1 (stereo not drawn)	/	/	/	/	88	85
COc1ccc(NC(=S)NC(NC(=O)c2ccc(Cl)cc2Cl)C(Cl)(Cl)Cl)c([N+](=O)[O-])c1 (stereo not drawn)	-5.1*	92	66	56	99	104
CSc1nc2sc3c(c2c(=O)[nH]1)CCC3	/	/	/	/	102	100
Cc1ccccc1C(=O)Nc1nc(=S)ss1	-5*	/	/	/	100	92
C#CCSc1nccc(-c2nn(-c3ccc(C)cc3)ccc2=O)n1	-0.052	83	17*	64	88	89
Cn1c(=O)cc(SCC(=O)NCCC2=CCCCC2)c2cc(Cl)ccc21	/	/	/	/	93	94
COc1ccc2c(c1)-c1nc(NC(=O)c3ccco3)sc1CC2	/	106	39*	100	96	86
Clc1ccc(-n2ncc3c(NCC4CCCO4)ncnc32)cc1 (stereo not drawn)	-2	93	20*	61	50	50
COc1ccc(-c2nc3ccccc3c(=O)n2NC(=O)c2cccnc2Cl)cc1OC	/	/	/	/	95	100
COC(=O)c1cc2c(C)[nH]c(C)c2cc(C(=O)OC)c1=O	/	/	/	/	98	96
COc1ccc(-c2c(C(F)(F)F)oc3cc(OCC(=O)Nc4ccccc4C(F)(F)F)ccc3c2=O)cc1OC	/	/	/	/	1.4*	5
CC(C)(C)c1ccc(OC(=O)c2ccc3nsnc3c2)cc1	-3.5*	100	107	107	101	85
N#C/C(=C\c1ccco1)C(=O)Nc1cccc2ncccc12	/	/	/	/	101	110
COC(=O)Cc1cc(=O)[nH]c(/N=C(/NC(=O)c2ccccc2)Nc2ccccc2C)n1	/	95	82	68	/	/
COc1ccc(-c2oc3ncnc(NCCN4CCOCC4)c3c2-c2ccc(OC)cc2)cc1	1	77	18*	71	24	18
COc1ccc(NC(=O)Cn2c(=O)n(-c3ccc(OC)cc3OC)c(=O)c3c(C)c(C)sc32)cc1	/	/	/	/	88	90
Nc1ccc(C(=O)N2CCCC2)cc1	0.2	106	97	106	87	102
O=C(NCc1ccco1)C1CCN(c2nc3ccccc3n2Cc2ccccc2F)CC1	-7.1*	98	48	98	79	85
FC(F)(F)c1ccc(N2CCOCC2)c(Nc2nc3ccccc3n3cnnc23)c1	-0.29	/	/	/	0.8*	0.4*
CC(C)(C)n1nnnc1C(c1ccc(Cl)cc1)N(Cc1cccnc1)Cc1ccco1 (stereo not drawn)	-9.5*	93	85	109	54	58
CSc1nc(C)cc(-c2cc(C(=O)Nc3ccccc3)on2)n1	-1.4	/	/	/	/	/
Cc1cc2nc(-c3ccc(SCC(=O)Nc4ccc5c(c4)OCCO5)nc3)[nH]c2cc1C	-0.84	/	/	/	91	93
Cc1cc(C)cc(N(CC(=O)NCc2ccc3c(c2)OCO3)C(=O)CCC(=O)Nc2ccccn2)c1	-6.1*	98	97	95	79	80
COc1ccc(-c2nc(Cn3c(SCc4ccccc4F)nc4ccncc43)c(C)o2)cc1	-0.12	40*	14*	30	54	31
SMILES	Cav3 T inh	Lung fibro prol	H69AR inhibit	HUVEC prolif 384	bCat KO growth	HCT116 PTEN-null
O=C(NCCc1ccccc1)C(=O)NCC1(c2ccccc2)CCCC1	-0.046	88	89	88	83	105
CCN1C(=O)c2ccccc2S(=O)(=O)c2ccc(C(=O)NCc3cccnc3)cc21	-0.42	103	98	95	101	98
Cc1cccc(C(=O)NCc2nnc3c4ccccc4c(-c4ccccc4)nn23)c1	/	/	/	/	71	66
COC(=O)c1cc(COc2ccc3c(c2)oc(=O)c2ccccc23)c(C)o1	-0.43	98	20*	25*	28	47
COc1cccc(NCc2cc3c(C(C)(C)C)nn(-c4ccccc4)c3[nH]c2=O)c1	-4	89	66	102	109	98
c1csc(CSc2nc3ccccc3s2)c1	0.00033	97	92	89	88	94
Cc1cc(-c2csc(N)n2)c(C)n1CCc1ccccc1	-2.9	89	40*	42	93	95
Cc1cc(NC(=O)CSc2nnc(-c3ccc(Br)o3)n2Cc2ccccc2)no1	-5*	101	76	102	93	92
CCOc1ccc(N(C(C)C(=O)N/N=C(\C)c2cccc(NC(=O)c3ccccc3)c2)S(C)(=O)=O)cc1 (stereo not drawn)	-10*	/	/	/	44	44
CCCCCc1nc2ccccc2c(=O)n1NC(=O)c1c(O)c2cccc3c2n(c1=O)CCC3	/	92	27*	102	/	/
O=C1Nc2ccccc2/C1=C/C(=O)c1cccs1	-1.6	34*	0.7*	68	2.0*	1.6*
COC(=O)C1=C(C(=O)OC)[C@@H]2N(Cc3ccccc3)c3ccccc3[C@@]23C[C@@H](C(=O)OC)N(C(=O)c2cc(C)oc2C)C3=N1	-3*	/	/	/	/	/
O=C1N/C(=C\c2ccc(O)cc2)C(=O)c2ccccc21	-0.71	/	/	/	5.8*	7
O=C(NNc1cc(N2CCOCC2)nc(N2CCOCC2)n1)C12CC3CC(CC(C3)C1)C2	/	/	/	/	96	90
CCN(c1ccc(OCC(=O)OCC(=O)Nc2ccc(F)c(F)c2F)cc1)S(=O)(=O)c1ccccc1	/	/	/	/	93	97
O=C1c2ccccc2C(=O)N1n1cccc1	/	/	/	/	97	94
CS(=O)(=O)n1nc(-c2ccc(Cl)cc2)nc1SCc1ccccc1	-3.9	102	102	72	93	103
Cc1ccccc1N1CCN(c2ccc(NC(=O)C3CCCCC3C(=O)O)cc2)CC1 (stereo not drawn)	/	/	/	/	82	78
OCCN1CCN(CCCN2c3ccccc3Sc3ccc(C(F)(F)F)cc32)CC1	0.11	47*	0.8*	2.9*	1.7*	1.5*
O=C(CSc1ncn[nH]1)N1CCN(S(=O)(=O)c2ccccc2)CC1	0.29	98	105	99	90	98
COc1ccccc1-c1cc(C(=O)N2CCN(c3ccccc3OC)CC2)no1	-3	97	28*	77	77	55
COc1ccc2[nH]c3c(N4CCC(O)(c5cccc(C(F)(F)F)c5)CC4)ncnc3c2c1	-2.3	/	/	/	4.5*	5
COc1cccc(-c2cc3nc(-c4ccccc4)cc(N4CCC5(CC4)OCCO5)n3n2)c1	-2.1	99	68	70	46	33
CCOC(=O)c1cnc(SCc2nc(N)nc(Nc3ccccc3OC)n2)nc1N	/	102	97	113	93	90
O=c1c2ccccc2nc(-c2ccc(Cl)cc2)n1C1CCS(=O)(=O)C1 (stereo not drawn)	-4.2*	104	92	102	/	/
